Assay results: ChEMBL document CHEMBL4052644, “Synthesis of novel benzylidene analogues of betulinic acid as potent cytotoxic agents” (Eur J Med Chem, 2017)

Columns and labels:
A549 [1] = test: Growth inhibition of human A549 cells at 10 uM after 48 hrs by SRB assay relative to control; type: functional; details: A549, 48 h, read-out: GI
In short: (§1)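 Primary SRB screen of every compound at a single concentration of 10 µM. Growth inhibition is expressed relative to control.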

PC-3 [2] = test: Growth inhibition of human PC3 cells at 10 uM after 48 hrs by SRB assay relative to control; type: functional; details: PC-3, 48 h, read-out: GI; in short: as §1
HCT-116 [3] = test: Growth inhibition of human HCT116 cells at 10 uM after 48 hrs by SRB assay relative to control; type: functional; details: HCT-116, 48 h, read-out: GI; in short: as §1
MCF7 [4] = test: Growth inhibition of human MCF7 cells at 10 uM after 48 hrs by SRB assay relative to control; type: functional; details: MCF7, 48 h, read-out: GI; in short: as §1
MIA PaCa-2 [5] = test: Growth inhibition of human MIAPaCa2 at 10 uM after 48 hrs by SRB assay relative to control; type: functional; details: MIA PaCa-2, 48 h, read-out: GI; in short: as §1
A549 [6] = test: Cytotoxicity against human A549 cells assessed as reduction in cell viability after 48 hrs by SRB assay; type: functional, cell-based; details: A549, 48 h
In short: (§2)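 SRB assay. Compounds active at 10 µM in the primary screen were retested at 1, 2.5 and 5 µM, and IC50 was calculated from these concentrations. The normal breast epithelial line fR2 was tested alongside the cancer lines.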

PC-3 [7] = test: Cytotoxicity against human PC3 cells assessed as reduction in cell viability after 48 hrs by SRB assay; type: functional, cell-based; details: PC-3, 48 h; in short: as §2
HCT-116 [8] = test: Cytotoxicity against human HCT116 cells assessed as reduction in cell viability after 48 hrs by SRB assay; type: functional, cell-based; details: HCT-116, 48 h; in short: as §2
MCF7 [9] = test: Cytotoxicity against human MCF7 cells assessed as reduction in cell viability after 48 hrs by SRB assay; type: functional, cell-based; details: MCF7, 48 h; in short: as §2
MIA PaCa-2 [10] = test: Cytotoxicity against human MIAPaCa2 cells assessed as reduction in cell viability after 48 hrs by SRB assay; type: functional, cell-based; details: MIA PaCa-2, 48 h; in short: as §2
[11] = Cytotoxicity against human FR2 cells assessed as reduction in cell viability after 48 hrs by SRB assay; type: cell-based; details: FR2, 48 h; in short: as §2
[12] = Selectivity index, ratio of IC50 for human FR2 cells to IC50 for human A549 cells; type: functional
In short: (§3)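 Selectivity index is the IC50 in normal breast epithelial fR2 cells divided by the IC50 in each cancer line. All IC50 values come from the SRB assay.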

[13] = Selectivity index, ratio of IC50 for human FR2 cells to IC50 for human HCT116 cells; type: functional; in short: as §3
[14] = Selectivity index, ratio of IC50 for human FR2 cells to IC50 for human MCF7 cells; type: functional; in short: as §3
[15] = Selectivity index, ratio of IC50 for human FR2 cells to IC50 for human MIAPaCa2 cells; type: functional; in short: as §3
[16] = Selectivity index, ratio of IC50 for human FR2 cells to IC50 for human PC3 cells; type: functional; in short: as §3

Question: What does the source list for `C=C(C)[C@@H]1CC[C@]2(C(=O)O)CC[C@]3(C)[C@H](CC[C@@H]4[C@@]5(C)C/C(=C\c6ccc([N+](=O)[O-])cc6)C(=O)C(C)(C)[C@@H]5CC[C@]43C)[C@@H]12`?
Answer: inhibition of growth at 10 µM (A549 [1]): 82%; inhibition of growth at 10 µM (PC-3 [2]): 37%; inhibition of growth at 10 µM (HCT-116 [3]): 75%; inhibition of growth at 10 µM (MCF7 [4]): 83%; inhibition of growth at 10 µM (MIA PaCa-2 [5]): 61%; IC50 (A549 [6]): 1.5 µM; IC50 (PC-3 [7]): > 10 µM; IC50 (HCT-116 [8]): 1.4 µM; IC50 (MCF7 [9]): 3.1 µM; IC50 (MIA PaCa-2 [10]): 6.5 µM; IC50 [11]: 14 µM; Ratio IC50 [12]: 9.353; Ratio IC50 [13]: 10.02; Ratio IC50 [14]: 4.525; Ratio IC50 [15]: 2.158

Question: Which inhibition of growth at 10 µM (A549 [1]) does the source give for `C=C(C)[C@@H]1CC[C@]2(C(=O)O)CC[C@]3(C)[C@H](CC[C@@H]4[C@@]5(C)C/C(=C\c6ccc(F)cc6)C(=O)C(C)(C)[C@@H]5CC[C@]43C)[C@@H]12` here?
Answer: The inhibition of growth at 10 µM was 92%.

Question: What about the inhibition of growth at 10 µM (PC-3 [2]) of the same compound?
Answer: The inhibition of growth at 10 µM was 95%.

Question: And the inhibition of growth at 10 µM (HCT-116 [3])?
Answer: The inhibition of growth at 10 µM was 99%.

Question: What about the inhibition of growth at 10 µM (MCF7 [4]) of the same compound?
Answer: The inhibition of growth at 10 µM was 95%.

Question: And the inhibition of growth at 10 µM (MIA PaCa-2 [5])?
Answer: Its inhibition of growth at 10 µM is 96%.

Question: What about the IC50 (A549 [6]) of the same compound?
Answer: The IC50 was 2.6 µM.

Question: And the IC50 (PC-3 [7])?
Answer: Its IC50 is 6.4 µM.

Question: What about the IC50 (HCT-116 [8]) of the same compound?
Answer: The IC50 was 3.6 µM.

Question: What about the IC50 (MCF7 [9]) of the same compound?
Answer: Its IC50 is 4.4 µM.

Question: What about the IC50 (MIA PaCa-2 [10]) of the same compound?
Answer: The IC50 was 5.4 µM.

Question: What about the IC50 [11] of the same compound?
Answer: The IC50 was 71.1 µM.

Question: What about the “Ratio IC50” value [12] of the same compound?
Answer: Its value is 27.33.

Question: What about the “Ratio IC50” value [16] of the same compound?
Answer: The value was 11.1.

Question: What about the “Ratio IC50” value [13] of the same compound?
Answer: The value was 19.73.

Question: What about the “Ratio IC50” value [14] of the same compound?
Answer: The value was 16.15.

Question: What about the “Ratio IC50” value [15] of the same compound?
Answer: Its value is 13.15.

Question: Which results are given for `C=C(C)[C@@H]1CC[C@]2(C(=O)O)CC[C@]3(C)[C@H](CC[C@@H]4[C@@]5(C)C/C(=C\c6ccccc6Br)[C@H](O)C(C)(C)[C@@H]5CC[C@]43C)[C@@H]12`?
Answer: inhibition of growth at 10 µM (A549 [1]): 47%; inhibition of growth at 10 µM (PC-3 [2]): 19%; inhibition of growth at 10 µM (HCT-116 [3]): 43%; inhibition of growth at 10 µM (MCF7 [4]): 57%; inhibition of growth at 10 µM (MIA PaCa-2 [5]): 49%; IC50 (A549 [6]): > 10 µM; IC50 (PC-3 [7]): > 10 µM; IC50 (HCT-116 [8]): > 10 µM; IC50 (MCF7 [9]): 8.2 µM; IC50 (MIA PaCa-2 [10]): 9.6 µM; IC50 [11]: 21.7 µM; Ratio IC50 [14]: 2.642; Ratio IC50 [15]: 2.257

Question: For `C=C(C)[C@@H]1CC[C@]2(C(=O)O)CC[C@]3(C)[C@H](CC[C@@H]4[C@@]5(C)C/C(=C/C=C/c6ccccc6)C(=O)C(C)(C)[C@@H]5CC[C@]43C)[C@@H]12`, which inhibition of growth at 10 µM (A549 [1]) is on record?
Answer: The inhibition of growth at 10 µM was 93%.

Question: What about the inhibition of growth at 10 µM (PC-3 [2]) of the same compound?
Answer: The inhibition of growth at 10 µM was 71%.

Question: What about the inhibition of growth at 10 µM (HCT-116 [3]) of the same compound?
Answer: The inhibition of growth at 10 µM was 66%.

Question: What about the inhibition of growth at 10 µM (MCF7 [4]) of the same compound?
Answer: Its inhibition of growth at 10 µM is 84%.

Question: And the inhibition of growth at 10 µM (MIA PaCa-2 [5])?
Answer: The inhibition of growth at 10 µM was 48%.

Question: And the IC50 (A549 [6])?
Answer: The IC50 was 3.4 µM.

Question: What about the IC50 (PC-3 [7]) of the same compound?
Answer: Its IC50 is 7.8 µM.

Question: And the IC50 (HCT-116 [8])?
Answer: Its IC50 is 5.8 µM.

Question: And the IC50 (MCF7 [9])?
Answer: The IC50 was 7.2 µM.

Question: And the IC50 (MIA PaCa-2 [10])?
Answer: Its IC50 is over 10 µM.

Question: What about the IC50 [11] of the same compound?
Answer: Its IC50 is 13.1 µM.

Question: And the “Ratio IC50” value [12]?
Answer: Its value is 3.864.

Question: What about the “Ratio IC50” value [16] of the same compound?
Answer: The value was 1.684.

Question: And the “Ratio IC50” value [13]?
Answer: Its value is 2.265.

Question: And the “Ratio IC50” value [14]?
Answer: The value was 1.825.

Question: Which inhibition of growth at 10 µM (A549 [1]) does the source give for `C=C(C)[C@@H]1CC[C@]2(C(=O)O)CC[C@]3(C)[C@H](CC[C@@H]4[C@@]5(C)C/C(=C\c6cccc([N+](=O)[O-])c6)[C@H](O)C(C)(C)[C@@H]5CC[C@]43C)[C@@H]12` here?
Answer: Its inhibition of growth at 10 µM is 92%.

Question: What about the inhibition of growth at 10 µM (PC-3 [2]) of the same compound?
Answer: The inhibition of growth at 10 µM was 80%.

Question: And the inhibition of growth at 10 µM (HCT-116 [3])?
Answer: Its inhibition of growth at 10 µM is 88%.

Question: And the inhibition of growth at 10 µM (MCF7 [4])?
Answer: The inhibition of growth at 10 µM was 77%.

Question: What about the inhibition of growth at 10 µM (MIA PaCa-2 [5]) of the same compound?
Answer: The inhibition of growth at 10 µM was 80%.

Question: What about the IC50 (A549 [6]) of the same compound?
Answer: Its IC50 is 1.22 µM.

Question: What about the IC50 (PC-3 [7]) of the same compound?
Answer: The IC50 was 4.1 µM.

Question: What about the IC50 (HCT-116 [8]) of the same compound?
Answer: The IC50 was 3.9 µM.

Question: And the IC50 (MCF7 [9])?
Answer: The IC50 was 4.5 µM.

Question: And the IC50 (MIA PaCa-2 [10])?
Answer: Its IC50 is 6.7 µM.

Question: And the IC50 [11]?
Answer: The IC50 was 12.1 µM.

Question: And the “Ratio IC50” value [12]?
Answer: Its value is 9.88.

Question: And the “Ratio IC50” value [16]?
Answer: Its value is 2.941.

Question: And the “Ratio IC50” value [13]?
Answer: The value was 3.092.

Question: And the “Ratio IC50” value [14]?
Answer: Its value is 2.68.

Question: And the “Ratio IC50” value [15]?
Answer: The value was 1.8.

Question: Which inhibition of growth at 10 µM (A549 [1]) does the source give for `C=C(C)[C@@H]1CC[C@]2(C(=O)O)CC[C@]3(C)[C@H](CC[C@@H]4[C@@]5(C)C/C(=C\c6ccc(OC)cc6)C(=O)C(C)(C)[C@@H]5CC[C@]43C)[C@@H]12` here?
Answer: Its inhibition of growth at 10 µM is 94%.

Question: And the inhibition of growth at 10 µM (PC-3 [2])?
Answer: Its inhibition of growth at 10 µM is 81%.

Question: And the inhibition of growth at 10 µM (HCT-116 [3])?
Answer: The inhibition of growth at 10 µM was 69%.

Question: What about the inhibition of growth at 10 µM (MCF7 [4]) of the same compound?
Answer: Its inhibition of growth at 10 µM is 88%.

Question: What about the inhibition of growth at 10 µM (MIA PaCa-2 [5]) of the same compound?
Answer: Its inhibition of growth at 10 µM is 71%.

Question: What about the IC50 (A549 [6]) of the same compound?
Answer: The IC50 was 5.1 µM.

Question: And the IC50 (PC-3 [7])?
Answer: Its IC50 is 6.8 µM.

Question: What about the IC50 (HCT-116 [8]) of the same compound?
Answer: Its IC50 is 5.4 µM.

Question: And the IC50 (MCF7 [9])?
Answer: The IC50 was 6.8 µM.

Question: What about the IC50 (MIA PaCa-2 [10]) of the same compound?
Answer: The IC50 was 7.07 µM.

Question: And the IC50 [11]?
Answer: Its IC50 is 23.9 µM.

Question: And the “Ratio IC50” value [12]?
Answer: Its value is 4.696.

Question: What about the “Ratio IC50” value [16] of the same compound?
Answer: Its value is 3.522.

Question: What about the “Ratio IC50” value [13] of the same compound?
Answer: The value was 4.435.

Question: What about the “Ratio IC50” value [14] of the same compound?
Answer: Its value is 3.522.

Question: What about the “Ratio IC50” value [15] of the same compound?
Answer: The value was 3.387.
